Eight molecules from ChEMBL document CHEMBL1140901, “Discovery of novel arylethynyltriazole ribonucleosides with selective and effective antiviral and antiproliferative activity” (J Med Chem, 2009) can be followed below.

Molecules are shown by their SMILES. Activity calls are given as the source filed them. The calls are words filed in the database; no cut-off is given here. Bounds are passed on as bounds.

Data set [1] concerns Hepatitis C virus. Briefly: Antiviral activity against HCV in human HuH5.2 cells assessed as inhibition of replicon replication. Format: functional, organism-based, Hepacivirus hominis. Conditions: Huh-5-2. The essentials: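 Huh-5-2 replicon cells seeded 5000/well in DMEM with 2% FCS and 250 µg/mL G418. After 24 h at 37 °C, 3-fold serial dilutions given in DMEM without G418. Incubated 4 days at 37 °C. Replicon read as luciferase activity (Steady-Glo). EC50 is 50% inhibition of replication; mean ± SE, n ≥ 3.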

Data set [2] in a line: Cytotoxicity against human HuH5.2 cells. The data set is classed as cell-based, Huh-5-2. In short, it runs like this:
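Huh-5-2 replicon cells were seeded at 5000/well in DMEM with 2% FCS and 250 µg/mL G418 and kept 24 h at 37 °C (5% CO₂). They were then exposed to 3-fold serial dilutions in medium without G418 for 4 days at 37 °C. CC₅₀ is the µM concentration inhibiting Huh cell proliferation by 50%, given as mean ± SE (n ≥ 3).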

Data set [3] concerns Hepatitis C virus. Nature of the data set: Antiviral activity against HCV in human Huh9.13 cells assessed as inhibition of replicon replication. Format: functional, organism-based, Hepacivirus hominis. In short, it runs like this:
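Huh-9-13 replicon cells seeded 5000/well in DMEM with 2% FCS and 1000 µg/mL G418. After 24 h at 37 °C, 3-fold serial dilutions given without G418 for 4 days. Cells washed and lysed, replicon RNA quantified by real-time PCR. EC50 is 50% drop in HCV RNA versus untreated control; mean ± SE, n ≥ 3.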

A short description of data set [4]: Cytotoxicity against human Huh-9-13 cells. The data set is classed as cell-based. In short, it runs like this: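 Huh-9-13 replicon cells were seeded at 5000/well in DMEM with 2% FCS and 1000 µg/mL G418 and incubated 24 h at 37 °C. They then received 3-fold serial compound dilutions in G418-free medium for 4 days at 37 °C. CC₅₀ is the µM concentration inhibiting Huh cell proliferation by 50%, given as mean ± SE (n ≥ 3).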

In data set [5] the test system is Hepatitis C virus. Nature of the data set: Antiviral activity against HCV in human HuH6 cells assessed as inhibition of replicon replication. The settings on record: HuH-6. Format: functional, organism-based, Hepacivirus hominis. The essentials: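 Huh-6 replicon cells seeded 15 000/well and treated with serial compound dilutions as for Huh-9-13. Incubated 3 days at 37 °C, then lysed in cells-to-cDNA buffer. Replicon RNA quantified by real-time PCR. EC50 is 50% drop in HCV RNA versus untreated control; mean ± SE, n ≥ 3.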

Data set [6] in a line: Cytotoxicity against human HuH6 cells. The data set is classed as cell-based. The essentials: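 Huh-6 replicon cells were seeded at 15 000/well, handled as for Huh-9-13 (2% FCS DMEM, 3-fold serial dilutions without G418), and incubated 3 days at 37 °C. CC₅₀ is the µM concentration inhibiting Huh cell proliferation by 50%, given as mean ± SE (n ≥ 3).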
The test system of data set [7] is MIA PaCa-2. Nature of the data set: Antiproliferative activity against human MIAPaCa2 cells after 2 days by MTT assay. Format: functional. In short, it runs like this: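 MiaPaCa-2 cells in DMEM with 10% FBS, seeded 15 000/well and left to attach overnight. Medium then replaced with compound at different concentrations, untreated medium as control. Incubated 48 h at 37 °C, 5% CO2. Viable cells read by MTT colorimetric assay.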

The test system of data set [8] is MIA PaCa-2. Briefly: Induction of apoptosis in human MIAPaCa2 cells assessed as increase in caspase 3/7 activation after 48 hrs. Format: functional. The essentials:
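MiaPaCa-2 cells seeded 15 000/well; 24 h later treated 48 h. Caspase-3/7 measured by cleavage of fluorogenic Z-DEVD-R110 substrate (Apo-ONE reagent). Reagent incubated 30 min at room temperature, then fluorescence read. Triplicate; mean ± SE, n = 3.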

Data set [9] relates to MIA PaCa-2. Briefly: Cell clycle arrest in human MIAPaCa2 cells assessed as increase in sub-G1/G0 fraction after 48 hrs by flow cytometry analysis. Format: functional. In short, it runs like this:
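MiaPaCa-2 cells seeded at 10⁶ per 10 cm dish and left overnight. Treated 48 h, untreated as negative control. Cells trypsinised, fixed overnight in cold 70% ethanol at 4 °C, treated with RNase (500 µg/mL) and stained with propidium iodide (50 µg/mL). Sub-G1/G0 ratio read by flow cytometry on 10⁶ cells. Run in triplicate.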

The subject of data set [10] is MIA PaCa-2. Briefly: Induction of apoptosis in human MIAPaCa2 cells assessed as increase in DNA/histone nucleosome release into cytoplasm after 48 hrs by ELISA. The data set is classed as functional. In short, it runs like this:
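MiaPaCa-2 cells seeded 15 000/well for 24 h, then treated 48 h, untreated as control. Lysate supernatant captured on streptavidin plate with biotin anti-histone and peroxidase anti-DNA antibodies, 2 h at room temperature. After washing, peroxidase substrate added for 20 min, read at 405/490 nm. Result given as fold absorbance over control. Triplicate.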

In data set [11] the test system is MIA PaCa-2. Briefly: Antitumor activity against human MIAPaCa2 cells transfected mouse assessed as reduction of tumor volume at 150 mg/kg, ip administered every 3 days for 4 weeks measured after 2 weeks. Format: functional. The arrangement: scale not given: the % may be the effect or the level left. The settings on record: route intraperitoneal. In short, it runs like this: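 Male nude mice, 6 weeks old, inoculated subcutaneously with about 1 × 10⁷ MiaPaCa-2 cells plus 0.1 mL Matrigel. At 100 mm³ tumours, mice randomised; untreated mice served as control; five per group. Tumour volume measured weekly as length × width × depth × 0.5236. Mean ± SE, Student's t test.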

In data set [12] the test system is MIA PaCa-2. Nature of the data set: Antiproliferative activity against human MIAPaCa2 cells by MTT assay. The data set is classed as functional, cell-based. The essentials:
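MiaPaCa-2 pancreatic cancer cells in DMEM with 10% FBS, seeded at 15 000/well and allowed to attach overnight. Medium was then replaced with fresh medium containing compound, or medium alone as control. Cells were incubated for 48 h at 37 °C with 5% CO₂, and viable cells were counted by MTT colorimetric assay.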

As for `COC(=O)c1nc(C#CC2(O)CCCC2)n([C@@H]2O[C@H](COC(C)=O)[C@@H](OC(C)=O)[C@H]2OC(C)=O)n1`, the EC50 in data set [1] is 52.3 µM; in data set [3] it was 54.3 µM; in data set [5], 25.1 µM. The CC50 in data set [2], in [4] and in data set [6] was greater than 105 µM each time.
Regarding `NC(=O)c1nc(C#Cc2ccccc2)n(COCCO)n1`, the EC50 in data set [1] was 62.9 µM; in data set [3], greater than 164 µM; in data set [5], 112 µM. In addition, the CC50 in data set [2], in data set [4] and in [6] was greater than 170 µM throughout.
As for `NC(=O)c1nc(C#Cc2ccc(F)cc2)n(COCCO)n1`, the values for the EC50 in data set [1], in data set [3] and in data set [5] were 72.3 µM, 125 µM and 95.3 µM, respectively. The CC50 in data set [2] was greater than 160 µM; in data set [4], greater than 160 µM; in data set [6] it was 132 µM.
Turning to `Nc1ccn([C@@H]2O[C@H](CO)[C@@H](O)C2(F)F)c(=O)n1` [GEMCITABINE], the “inhibition (INH)” value in [7] was 29%. The “fold change (FC)” value in [8] came out at 2.
`COC(=O)c1nc(C#Cc2ccc(C(F)(F)F)cc2)n([C@@H]2O[C@H](COC(C)=O)[C@@H](OC(C)=O)[C@H]2OC(C)=O)n1`: the “inhibition (INH)” value in [7] is recorded as 59%. Besides, the “fold change (FC)” value in [9] was found to be 3; in [10], 3; in [8], 6.8. Also, the Activity in data set [11] came out at 60%.
In the case of `NC(=O)c1nc(C#Cc2ccc(C(F)(F)F)cc2)n(COCCO)n1`, the EC50 in [1] came out at 14.1 µM; in data set [3] it was 36.7 µM; in data set [5] it was 50.8 µM. The CC50 in [4] worked out at 79 µM; in data set [6], 87.5 µM. In addition, the outcome in data set [12] was inactive.
Consider `NC(=O)c1nc(C#Cc2ccc(C(F)(F)F)cc2)n([C@@H]2O[C@H](CO)[C@@H](O)[C@H]2O)n1`, for which the EC50 was found to be 17.7 µM in data set [1], 19.4 µM in [3] and 43.7 µM in data set [5]. The values for the 50% cytotoxic concentration (CC50) in data set [2], in [4] and in data set [6] were 82.5 µM, greater than 120 µM and greater than 120 µM, respectively.
For `NC(=O)c1ncn([C@@H]2O[C@H](CO)[C@@H](O)[C@H]2O)n1` [RIBAVIRIN], the values for the EC50 in data set [1], in data set [3] and in data set [5] were 28.7 µM, 84 µM and 33 µM, respectively. Besides, the CC50 in data set [4] is 229 µM; in data set [6], greater than 100 µM.
